Reference: ChEMBL document CHEMBL1914311, “Sugar-based peptidomimetics inhibit amyloid β-peptide aggregation” (Eur J Med Chem, 2011)
Active and inactive are the calls of the source. The calls are words filed in the database; no cut-off is given here. Numbered stars: 1 amine (or outer) side, 2 acyl side, 3 side chain; on linkers, the order of the positions; unused ones are H or OH. Square brackets hold non-standard residues; d marks the D form. Peptide text beside a SMILES is read from it. * marks the point of attachment. X1 = O=C(CCOC[C@H]1O[C@@H](OCCCN[*:1])[C@H](O)[C@@H](O)[C@@H]1O)[*:2]; X2 = O=C(CCOC[C@H]1O[C@@H](OCCN[*:1])[C@H](O)[C@@H](O)[C@@H]1O)[*:2]; X3 = O=C(CCOC[C@H]1O[C@H](OCCCN[*:1])[C@H](O)[C@@H](O)[C@@H]1O)[*:2]; X4 = O=C(CCOC[C@H]1O[C@H](OCCN[*:1])[C@H](O)[C@@H](O)[C@@H]1O)[*:2]; Boc = CC(C)(C)OC(=O)*

Assays:
[1] = Inhibition of amyloid beta (1 to 40) fibril formation at 1:1 protein to compound ratio by thioflavin T fluorescence assay relative to untreated control; conditions: concentration not given here
Procedure, shortened: (§1)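 HFIP-pretreated synthetic Aβ1-40 (DMSO stock) was used at 20 μM with compound at 1:1 or 1:0.1 peptide:compound ratios. The mixture contained 10 μM ThT in 10 mM Tris/HCl, 100 mM NaCl, pH 7.4, with 2.5% DMSO final. Fluorescence (ex 440, em 485 nm) was followed over time on aliquots, 2–6 runs on different days. Lag extension was taken as t(+compound)/t(alone), and plateau reduction as a percent decrease versus peptide alone.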

[2] = Inhibition of amyloid beta (1 to 40) fibril formation assessed as fold increase in lag time for aggregate formation at 1:1 protein to compound ratio by thioflavin T fluorescence assay relative to untreated control; procedure, shortened: as §1
[3] = Solubility of compound in water; type: physicochemical; conditions: buffer
[4] = target: T1, Islet amyloid polypeptide (Homo sapiens) (UniProt P10997); test: Inhibition of IAPP fibril formation assessed as inhibition of aggregate formation at 1:10 protein to compound ratio by thioflavin T fluorescence assay relative to untreated control; conditions: concentration not given here
T1 sequence (whole entry): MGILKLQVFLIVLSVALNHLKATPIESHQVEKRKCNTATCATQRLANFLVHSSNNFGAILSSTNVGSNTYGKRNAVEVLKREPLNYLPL
Procedure, shortened: (§2)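 IAPP was made synthetic with an amidated C-terminus, pretreated with HFIP, and taken up in DMSO. It was used at 5 μM with 10 μM ThT in 10 mM Tris/HCl, 100 mM NaCl, pH 7.4, with 2.5% DMSO final. Compound was added at a 1:10 peptide:compound ratio. Fluorescence was read over time (ex 440, em 485 nm), 2–6 runs on different days. Lag extension was calculated as t(+compound)/t(alone). Plateau reduction was (F − F+compound)/F × 100%.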

[5] = target: T1, Islet amyloid polypeptide (Homo sapiens); test: Inhibition of IAPP fibril formation assessed as fold increase in lag time for aggregate formation at 1:10 protein to compound ratio by thioflavin T fluorescence assay relative to untreated control; procedure, shortened: as §2
[6] = Inhibition of amyloid beta (1 to 40) fibril formation assessed as lag time for aggregate formation at 1:1 protein to compound ratio by thioflavin T fluorescence assay relative to untreated control; procedure, shortened: as §1
[7] = Inhibition of amyloid beta (1 to 40) fibril formation assessed as lag time for aggregate formation at 1:0.1 protein to compound ratio by thioflavin T fluorescence assay relative to untreated control; procedure, shortened: as §1
[8] = Inhibition of amyloid beta (1 to 40) fibril formation assessed as appearance of spherical aggregates at 1:1 protein to compound ratio after 1 to 2 days by transmission electron microscopy analysis
Procedure, shortened: (§3)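 Aβ1-40 and compound were incubated at a 1:1 ratio in 10 mM Tris·HCl, 100 mM NaCl, pH 7.4, under the ThT assay conditions. Aliquots were taken after 1 day, 2 days and 2 weeks. They were adsorbed onto carbon-coated grids for 2 min, negatively stained, and imaged by TEM.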

[9] = Inhibition of amyloid beta (1 to 40) fibril formation assessed as appearance of spherical aggregates at 1:01 protein to compound ratio after 1 to 2 days by transmission electron microscopy analysis
[10] = Binding affinity to amyloid beta (1 to 40) assessed as negative chemical shift at 1 mM by 2D NOESY spectroscopy analysis
Procedure, shortened: (§4)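 Synthetic C-terminally amidated Aβ1-40 was studied by NMR in 50 mM sodium phosphate, 150 mM NaCl, pH 7.0, with 10% D2O. 2D NOESY spectra were recorded with a 0.2 s mixing time.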

[11] = Inhibition of amyloid beta (1 to 40) fibril formation assessed as appearance of spherical aggregates at 1:01 protein to compound ratio after 2 weeks by transmission electron microscopy analysis
[12] = Inhibition of amyloid beta (1 to 40) fibril formation assessed as appearance of spherical aggregates at 1:1 protein to compound ratio after 2 weeks by transmission electron microscopy analysis; procedure, shortened: as §3
[13] = target: T1, Islet amyloid polypeptide (Homo sapiens); test: Inhibition of IAPP fibril formation at 1:10 protein to compound ratio after 24 hrs by transmission electron microscopy analysis
Procedure, shortened: (§5)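 IAPP and compound (1:10) were incubated under the ThT assay conditions: 10 mM Tris·HCl, 100 mM NaCl, pH 7.4. Aliquots were taken at 3 h and 24 h, adsorbed onto carbon-coated copper grids for 2 min, negatively stained, and imaged by transmission electron microscopy.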

[14] = Binding affinity to amyloid beta (1 to 40) at 1 mM by STD-NMR spectroscopy
Procedure, shortened: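 1D saturation transfer difference NMR was run in 50 mM sodium phosphate, 150 mM NaCl, pH 7.0, 10% D2O. Compound was at 1 mM and Aβ1-40 at 0.25 mM. Saturation used a cascade of Gaussian selective pulses (50 ms each, B1 0.16 kHz) lasting 2 s in total, applied alternately at -1 and +30 ppm. Compound-alone spectra served as control.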

[15] = target: T1, Islet amyloid polypeptide (Homo sapiens); test: Inhibition of IAPP fibril formation at 1:10 protein to compound ratio after 3 hrs by transmission electron microscopy analysis; procedure, shortened: as §5
[16] = Binding affinity to amyloid beta (1 to 40) assessed as negative chemical shift by NMR spectroscopy analysis; procedure, shortened: as §4
[17] = Binding affinity to amyloid beta (1 to 40) at 1:20 protein to compound ratio after 2 weeks by STD-NMR spectroscopy
Procedure, shortened: (§6)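 STD-NMR used diluted Aβ1-40 (30 μM) at a 1:20 peptide:compound ratio, followed over time. Buffer was 50 mM sodium phosphate, 150 mM NaCl, pH 7.0, 10% D2O. A cascade of Gaussian selective pulses (50 ms, B1 0.16 kHz, 2 s total) was applied alternately at -1 and +30 ppm.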

[18] = Binding affinity to amyloid beta (1 to 40) at 1:20 protein to compound ratio up to 1 hr by STD-NMR spectroscopy; procedure, shortened: as §6

SMILES	inhibition [1]	fold change (FC) [2]	solubility [3]	inhibition [4]	fold change (FC) [5]	TIME [6]	TIME [7]	inhibition [8]	inhibition [9]	Activity [10]	inhibition [11]	inhibition [12]	inhibition [13]	Activity [14]	inhibition [15]	Activity [16]	Activity [17]	Activity [18]
COC(=O)[C@H](CC(C)C)NC(=O)[C@@H](NC(=O)CCOC[C@H]1O[C@H](OCCNC(=O)[C@@H](NC(=O)[C@H](C)NC(=O)OC(C)(C)C)C(C)C)[C@H](O)[C@@H](O)[C@@H]1O)C(C)C (Boc-AV[X4]VL-OMe)	22%	3.4	soluble															
COC(=O)[C@H](CC(C)C)NC(=O)[C@@H](NC(=O)CCOC[C@H]1O[C@H](OCCCNC(=O)[C@@H](NC(=O)[C@H](C)NC(=O)OC(C)(C)C)C(C)C)[C@H](O)[C@@H](O)[C@@H]1O)C(C)C (Boc-AV[X3]VL-OMe)	60%	3.4	soluble	9%	1													
COC(=O)[C@H](CC(C)C)NC(=O)[C@@H](NC(=O)CCOC[C@H]1O[C@@H](OCCCNC(=O)[C@@H](NC(=O)[C@H](C)NC(=O)OC(C)(C)C)C(C)C)[C@H](O)[C@@H](O)[C@@H]1O)C(C)C (Boc-AV[X1]VL-OMe)	52%	3	soluble	5%	1	41 h	26 h	Active	Active	Active	inactive	Active	inactive	Active	inactive	inactive	Active	inactive
COC(=O)[C@H](CC(C)C)NC(=O)[C@@H](NC(=O)CCOC[C@H]1O[C@@H](OCCNC(=O)[C@@H](NC(=O)[C@H](C)NC(=O)OC(C)(C)C)C(C)C)[C@H](O)[C@@H](O)[C@@H]1O)C(C)C (Boc-AV[X2]VL-OMe)	40%	3.4	soluble	1%	1													
